According to ChEMBL document CHEMBL1128248, “C-9 and N-substituted analogs of cis-(3aR)-(-)-2,3,3a,4,5,9b-hexahydro-3- propyl-1H-benz[e]indole-9-carboxamide: 5-HT1A receptor agonists with various degrees of metabolic stability” (J Med Chem, 1995):
The source made the active and inactive calls. The calls are words filed in the database; no cut-off is given here.

Tests used:
[1] = molecular target: T1, 5-hydroxytryptamine receptor 1A (Rattus norvegicus, UniProt P19327); experiment: In vitro displacement of radioactively labeled ligand [3H]8-OH-DPAT from 5-hydroxytryptamine 1A receptor site in CHO cells; format: cell-based
T1 sequence (P19327 whole entry): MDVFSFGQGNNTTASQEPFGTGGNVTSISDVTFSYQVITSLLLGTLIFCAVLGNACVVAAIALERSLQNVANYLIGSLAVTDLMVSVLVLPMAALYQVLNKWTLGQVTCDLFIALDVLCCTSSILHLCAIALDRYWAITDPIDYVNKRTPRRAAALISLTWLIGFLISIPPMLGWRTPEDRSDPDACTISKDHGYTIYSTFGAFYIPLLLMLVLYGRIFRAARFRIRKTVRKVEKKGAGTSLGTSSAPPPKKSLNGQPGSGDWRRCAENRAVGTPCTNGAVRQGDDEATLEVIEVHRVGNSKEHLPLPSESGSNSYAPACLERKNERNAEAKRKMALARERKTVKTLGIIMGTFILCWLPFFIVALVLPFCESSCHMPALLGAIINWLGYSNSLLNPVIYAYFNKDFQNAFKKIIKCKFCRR

D(2) dopamine receptor = D(2) dopamine receptor (Rattus norvegicus, UniProt P61169); experiment: Displacement of [3H]U-86170 from Dopamine receptor D2
Outline: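 Competition binding at cloned D2 receptors expressed in CHO-K1 cells, using the agonist [3H]U86170 (62 Ci/mmol, 2 nM) against 11 dilutions of test compound. IC50 was fitted to a one-site model by nonlinear least squares. Ki was obtained with the Cheng–Prusoff equation.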

Rattus norvegicus [2] = experiment: In vivo effects on DA (dopamine) synthesis in corps striatum was reported after subcutaneous administration to reserpinized rats; inactive at a dose of 50; format: functional, organism-based
Outline: (§1)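 Male Sprague–Dawley rats (200–300 g) given reserpine 5 mg/kg sc 18 h before; compounds sc in neck region, 5 mL/kg. DOPA accumulation in striatum or cortex measured by HPLC with electrochemical detection.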

Rattus norvegicus [3] = experiment: (§2) 5-HTP accumulation in limbic system was determined in vivo; format: functional
Outline: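 Male Sprague–Dawley rats (200–300 g) pretreated with reserpine 5 mg/kg sc 18 h beforehand; test drug given sc in neck, 5 mL/kg, neutral pH. 5-HTP in limbic system measured by HPLC with electrochemical detection.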

Rattus norvegicus [4] = experiment: in vivo effects on DA (dopamine) synthesis in cortex was reported after subcutaneous administration to reserpinized rats; inactive at a dose of 50; format: functional, organism-based; outline: as §1
Rattus norvegicus [5] = organism: Rattus norvegicus; experiment: (§3) In vitro metabolic stability of the test compound was evaluated after incubation in the presence of freshly isolated rat hepatocytes; format: functional, Hepatocyte; parameters: reference not given here
Outline: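 Rat hepatocytes were isolated by modified collagenase perfusion and incubated as suspensions (5 million cells/mL) with each compound at three concentrations. Parent loss was followed by HPLC. Initial rates gave apparent Vmax and Km by direct linear plot, with CLint = Vmax/Km. Stability is expressed relative to a reference compound incubated at the same time.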

Rattus norvegicus [6] = experiment: postsynaptic effects was assessed by the increase in the locomotor activity (reversal of reserpine induced hypokinesia) during a 30 min period after subcutaneous administration using photocell motility meters at the dose of 12.5(mic roM/kg); format: ADME, organism-based; settings: in vivo, sc, 0.5 h
Outline: (§4)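 Reserpine 5 mg/kg sc was given 18 h before testing to male Sprague–Dawley rats. Test drug was given sc in the neck, and rats were placed singly in photocell motility meters. Accumulated counts were recorded over 30 min (mean, n = 4), with gross behaviour observed throughout. Student's t test was applied.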

Rattus norvegicus [7] = organism: Rattus norvegicus; experiment: as §3; format: ADME, Hepatocyte
Outline: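 Rat hepatocytes were prepared by a modified collagenase perfusion method. Each compound was incubated at three concentrations in suspension at 5 million cells/mL. Initial rates were analysed by direct linear plot to give apparent Vmax and Km, and CLint = Vmax/Km. Rates were measured by HPLC and expressed relative to a reference compound incubated at the same time.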

Rattus norvegicus [8] = experiment: in vivo effects on DA (dopamine) synthesis in cortex was reported after subcutaneous administration to reserpinized rats; format: functional, organism-based
Rattus norvegicus [9] = experiment: postsynaptic effects was assessed by the increase in the locomotor activity (reversal of reserpine induced hypokinesia) during a 30 min period after subcutaneous administration using photocell motility meters at the dose of 0.2 (mic roM/kg); format: functional; outline: as §4
Rattus norvegicus [10] = experiment: In vivo effects on DA (dopamine) synthesis in corps striatum was reported after subcutaneous administration to reserpinized rats; I = inactive at highest dose 45 umol/kg; format: functional, organism-based
Rattus norvegicus [11] = experiment: postsynaptic effects was assessed by the increase in the locomotor activity (reversal of reserpine induced hypokinesia) during a 30 min period after subcutaneous administration using photocell motility meters at the dose of 10(micro M/kg); format: ADME, organism-based; settings: in vivo, sc, 0.5 h
Outline: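 Male Sprague–Dawley rats got reserpine 5 mg/kg sc in the neck 18 h before testing. Compound was given sc in the neck (5 mL/kg), and rats were placed singly in photocell motility meters. Accumulated counts were recorded over 30 min, mean ± SEM, n = 4, with Student's t test against reserpinized controls. Testing ran 9 a.m.–1 p.m.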

Rattus norvegicus [12] = experiment: as §2; format: functional; remark: listed apart in the source
Outline: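 Male Sprague–Dawley rats (200–300 g), pretreated with reserpine 5 mg/kg sc 18 h before. Test drug given sc. 5-HTP measured in limbic brain tissue by HPLC with electrochemical detection. Dose–response curves were built from four to six dose levels (n = 4) for each substance and brain area. ED50 reported in μmol/kg sc.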

Rattus norvegicus [13] = experiment: postsynaptic effects was assessed by the increase in the locomotor activity (reversal of reserpine induced hypokinesia) during a 30 min period after subcutaneous administration using photocell motility meters at the dose of 0.8(micr oM/kg); format: ADME, organism-based; settings: in vivo, sc, 0.5 h; outline: as §4
Rattus norvegicus [14] = experiment: in vivo effects on DA (dopamine) synthesis in cortex was reported after subcutaneous administration to reserpinized rats; inactive at a dose of 2.1; format: functional, organism-based
Rattus norvegicus [15] = experiment: In vivo effects on DA (dopamine) synthesis in corps striatum was reported after subcutaneous administration to reserpinized rats; inactive at a dose of 2.1; format: functional, organism-based
Rattus norvegicus [16] = experiment: postsynaptic effects was assessed by the increase in the locomotor activity (reversal of reserpine induced hypokinesia) during a 30 min period after subcutaneous administration using photocell motility meters at the dose of 50(micro M/kg); format: ADME, organism-based; settings: in vivo, sc, 0.5 h; outline: as §4
Rattus norvegicus [17] = experiment: postsynaptic effects was assessed by the increase in the locomotor activity (reversal of reserpine induced hypokinesia) during a 30 min period after subcutaneous administration using photocell motility meters at the dose of 3.1(micr oM/kg); format: ADME, organism-based; settings: in vivo, sc, 0.5 h; outline: as §4
Rattus norvegicus [18] = experiment: in vivo effects on DA (dopamine) synthesis in cortex was reported after subcutaneous administration to reserpinized rats; inactive at a dose of 3.1; format: functional, organism-based
Rattus norvegicus [19] = experiment: In vivo effects on DA (dopamine) synthesis in corps striatum was reported after subcutaneous administration to reserpinized rats; inactive at a dose of 3.1; format: functional, organism-based
Rattus norvegicus [20] = experiment: in vivo effects on DA (dopamine) synthesis in cortex was reported after subcutaneous administration to reserpinized rats; inactive at a dose of 100; format: functional, organism-based
Rattus norvegicus [21] = experiment: In vivo effects on DA (dopamine) synthesis in corps striatum was reported after subcutaneous administration to reserpinized rats; inactive at a dose of 100; format: functional, organism-based

D(2) dopamine receptor, sequence (P61169 whole entry): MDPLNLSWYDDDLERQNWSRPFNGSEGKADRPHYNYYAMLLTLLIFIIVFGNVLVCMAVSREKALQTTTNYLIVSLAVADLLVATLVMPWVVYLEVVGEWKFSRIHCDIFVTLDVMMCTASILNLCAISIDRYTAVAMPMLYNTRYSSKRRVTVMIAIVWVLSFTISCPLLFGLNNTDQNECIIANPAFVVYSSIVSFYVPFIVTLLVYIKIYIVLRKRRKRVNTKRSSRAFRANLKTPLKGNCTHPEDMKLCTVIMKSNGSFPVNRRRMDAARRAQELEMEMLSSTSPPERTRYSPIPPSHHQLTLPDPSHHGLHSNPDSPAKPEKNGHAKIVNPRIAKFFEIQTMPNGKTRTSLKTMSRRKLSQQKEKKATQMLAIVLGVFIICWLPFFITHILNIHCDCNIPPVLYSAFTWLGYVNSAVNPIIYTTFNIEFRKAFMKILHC

| Compound | Ki [1] | Ki (D(2) dopamine receptor) | Metabolic stability (Rattus norvegicus [5]) | other results |
| --- | --- | --- | --- | --- |
| CCCN1CC[C@H]2c3c(cccc3C(=O)NCc3ccccc3)CC[C@H]21 | 22 nM | > 1000 nM | 0.16 | ED50 (Rattus norvegicus [2]): inactive; ED50 (Rattus norvegicus [3]): 7 µmol/kg; ED50 (Rattus norvegicus [4]): inactive; Locomotor activity (Rattus norvegicus [6]): 41 |
| CCCN(CCC)C1CCc2cccc(O)c2C1 (stereo unspecified) [8-OH-DPAT] |  | 86 nM |  | Metabolic stability (Rattus norvegicus [7]): 0.16; ED50 (Rattus norvegicus [3]): 0.052 µmol/kg; ED50 (Rattus norvegicus [8]): inactive; Locomotor activity (Rattus norvegicus [9]): 66; ED50 (Rattus norvegicus [10]): inactive |
| CCCNC(=O)c1cccc2c1[C@@H]1CCN(CCC)[C@@H]1CC2 | 52 nM | > 1000 nM |  | ED50 (Rattus norvegicus [2]): inactive; ED50 (Rattus norvegicus [4]): inactive; Locomotor activity (Rattus norvegicus [11]): 58; ED50 (Rattus norvegicus [12]): 4 µmol/kg |
| CCCN1CC[C@H]2c3c(cccc3C(C)=O)CC[C@H]21 | 0.4 nM | 91 nM | 0.13 | Locomotor activity (Rattus norvegicus [13]): 115; ED50 (Rattus norvegicus [12]): 0.0125 µmol/kg; ED50 (Rattus norvegicus [14]): inactive; ED50 (Rattus norvegicus [15]): inactive |
| CC(C)=CCN1CC[C@H]2c3c(Br)cccc3CC[C@H]21 | 266 nM | 18 nM |  | Metabolic stability (Rattus norvegicus [7]): 0.21 |
| CCCCN1CC[C@H]2c3c(cccc3C(N)=O)CC[C@H]21 | 83 nM | > 1000 nM | 0.3 |  |
| COCCN1CC[C@H]2c3c(cccc3C(N)=O)CC[C@H]21 | 129 nM | > 1000 nM | 0.58 |  |
| ClCCCN1CC[C@H]2c3c(Br)cccc3CC[C@H]21 | 12 nM | 73 nM |  |  |
| C=CCNC(=O)c1cccc2c1[C@@H]1CCN(CCC)[C@@H]1CC2 | 2.2 nM | > 1000 nM | 0.4 | ED50 (Rattus norvegicus [2]): inactive; ED50 (Rattus norvegicus [3]): 0.8 µmol/kg; ED50 (Rattus norvegicus [4]): inactive; Locomotor activity (Rattus norvegicus [16]): 82 |
| CCCC(=O)c1cccc2c1[C@@H]1CCN(CCC)[C@@H]1CC2 | 0.7 nM | 22 nM | 0.05 | Locomotor activity (Rattus norvegicus [17]): 631; ED50 (Rattus norvegicus [12]): 0.26 µmol/kg; ED50 (Rattus norvegicus [18]): inactive; ED50 (Rattus norvegicus [19]): inactive |
| CN1CC[C@H]2c3c(Br)cccc3CC[C@H]21 | 24 nM | 41 nM |  |  |
| CCCN(CCC)C(=O)c1cccc2c1[C@@H]1CCN(CCC)[C@@H]1CC2 | 434 nM | > 1000 nM |  |  |
| CCCCN1CC[C@H]2c3c(Br)cccc3CC[C@H]21 | 45 nM | 75 nM |  |  |
| CCN1CC[C@H]2c3c(cccc3C(N)=O)CC[C@H]21 | 23 nM | > 1000 nM | 1.5 | Locomotor activity (Rattus norvegicus [6]): 13; ED50 (Rattus norvegicus [12]): 2 µmol/kg; ED50 (Rattus norvegicus [20]): inactive; ED50 (Rattus norvegicus [21]): inactive |
| Brc1cccc2c1[C@@H]1CCN(CC3CC3)[C@@H]1CC2 | 4.7 nM | 119 nM |  |  |
